Experimental data reported in ChEMBL document CHEMBL1144700, “Synthesis of new N-phenylpyrazole derivatives with potent antimicrobial activity” (2008).
≈ marks a conversion by molar mass, not a printed value.

Experiments:
Assay type in all cases: functional
[1] = test system: Staphylococcus aureus; test: Antibacterial activity against Staphylococcus aureus after 24 hrs by agar diffusion test
Summary of the method: (§1)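 Disc diffusion: organism culture swabbed dry onto prepared agar plates; sterile 9.6 mm discs soaked in compound solution (stock 0.5 g in 10 ml DMF), dried and laid on the inoculated surface. Standard antimicrobial disc placed at the plate centre. Incubation at 37 °C for 24 h.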

[2] = test system: Pseudomonas aeruginosa; test: Antibacterial activity against Pseudomonas aeruginosa after 24 hrs by agar diffusion test; summary of the method: as §1
[3] = test system: Aspergillus fumigatus; test: Antifungal activity against Aspergillus fumigatus after 24 hrs by agar diffusion test; summary of the method: as §1
[4] = test system: Candida albicans; test: Antifungal activity against Candida albicans after 24 hrs by agar diffusion test; summary of the method: as §1
[5] = test system: Aspergillus fumigatus; test: Antifungal activity against Aspergillus fumigatus after 72 hrs
Summary of the method: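 Microwell growth assay with conidia from 48 h Sabouraud agar cultures, final 5 × 10³ conidia per well. Medium-only and fluconazole-range controls included. Incubated at 23 °C for 72 h with growth checked every 24 h, then read as absorbance at 620 nm. Each concentration run in triplicate and the experiment repeated three times.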

MIC [5] [µg/mL]	Structure (SMILES)	inhibition zone (IZ) [1] [mm/mg]	inhibition zone (IZ) [2] [mm/mg]	inhibition zone (IZ) [3] [mm/mg]	inhibition zone (IZ) [4] [mm/mg]
	Cc1c(-c2cc[nH]n2)c(C(=O)Nc2ccccc2)nn1-c1ccccc1	13	13	0	12
	Cc1c(-c2ccc(Cl)cc2)nn2c(-c3c(C(=O)Nc4ccccc4)nn(-c4ccccc4)c3C)ccnc12	10	0	0	10
25 (≈ 62.8 µM)	Cc1c(C(=O)CBr)c(C(=O)Nc2ccccc2)nn1-c1ccccc1	18	20	12	16
27.5 (≈ 66.1 µM)	Clc1ccc(COC(Cn2ccnc2)c2ccc(Cl)cc2Cl)c(Cl)c1 (centres undefined) [MICONAZOLE]				
	CC(=O)c1c(C(=O)Nc2ccccc2)nn(-c2ccccc2)c1C	21	17	0	15
	Cc1c(-c2ccnc3nncn23)c(C(=O)Nc2ccccc2)nn1-c1ccccc1	13	13	0	12
	O=C(N[C@H](CO)[C@H](O)c1ccc([N+](=O)[O-])cc1)C(Cl)Cl [CHLORAMPHENICOL]	21	20		
11 (≈ 11.9 µM)	C[C@@H]1[C@H](O)[C@@H](C)/C=C/C=C/C=C/C=C/C=C/C=C/C=C/[C@H](O[C@@H]2O[C@H](C)[C@@H](O)[C@H](N)[C@@H]2O)C[C@@H]2O[C@](O)(C[C@@H](O)C[C@@H](O)[C@H](O)CC[C@@H](O)C[C@@H](O)CC(=O)O[C@H]1C)C[C@H](O)[C@H]2C(=O)O [AMPHOTERICIN B]				
	Cc1c(-c2ccccc2)nn2c(-c3c(C(=O)Nc4ccccc4)nn(-c4ccccc4)c3C)ccnc12	8	0	0	10
	Cc1c(-c2cnc3sc4ccccc4n23)c(C(=O)Nc2ccccc2)nn1-c1ccccc1	12	10	0	12
	Cc1c(C(=O)/C=C/NNC(N)=S)c(C(=O)Nc2ccccc2)nn1-c1ccccc1	10	8	0	12
	Cc1c(C(=O)/C=C/N(C)C)c(C(=O)Nc2ccccc2)nn1-c1ccccc1	14	14	0	15
	Cc1c(-c2cnc3ccccc3n2)c(C(=O)Nc2ccccc2)nn1-c1ccccc1	11	10	0	10
	Cc1c(C(=O)CC2C(=O)CC(C)(C)CC2=O)c(C(=O)Nc2ccccc2)nn1-c1ccccc1	11	0	0	10
	CN(C/C=C/C#CC(C)(C)C)Cc1cccc2ccccc12 [TERBINAFINE]			10	10
	Cc1c(-c2csc(N)n2)c(C(=O)Nc2ccccc2)nn1-c1ccccc1	13	18	0	13
	Cc1c(-c2ccon2)c(C(=O)Nc2ccccc2)nn1-c1ccccc1	13	13	0	13
